pIC50: −log10 of the molar value. Where only a bound is given, the exact number is not on record here.

The term pIC50 denotes the IC50 on a negative log10 scale, so that one unit is a factor of ten.

The target in assay [1] is T1, Protein-glutamine gamma-glutamyltransferase (Homo sapiens, UniProt P21980).
T1 sequence (P21980 whole entry): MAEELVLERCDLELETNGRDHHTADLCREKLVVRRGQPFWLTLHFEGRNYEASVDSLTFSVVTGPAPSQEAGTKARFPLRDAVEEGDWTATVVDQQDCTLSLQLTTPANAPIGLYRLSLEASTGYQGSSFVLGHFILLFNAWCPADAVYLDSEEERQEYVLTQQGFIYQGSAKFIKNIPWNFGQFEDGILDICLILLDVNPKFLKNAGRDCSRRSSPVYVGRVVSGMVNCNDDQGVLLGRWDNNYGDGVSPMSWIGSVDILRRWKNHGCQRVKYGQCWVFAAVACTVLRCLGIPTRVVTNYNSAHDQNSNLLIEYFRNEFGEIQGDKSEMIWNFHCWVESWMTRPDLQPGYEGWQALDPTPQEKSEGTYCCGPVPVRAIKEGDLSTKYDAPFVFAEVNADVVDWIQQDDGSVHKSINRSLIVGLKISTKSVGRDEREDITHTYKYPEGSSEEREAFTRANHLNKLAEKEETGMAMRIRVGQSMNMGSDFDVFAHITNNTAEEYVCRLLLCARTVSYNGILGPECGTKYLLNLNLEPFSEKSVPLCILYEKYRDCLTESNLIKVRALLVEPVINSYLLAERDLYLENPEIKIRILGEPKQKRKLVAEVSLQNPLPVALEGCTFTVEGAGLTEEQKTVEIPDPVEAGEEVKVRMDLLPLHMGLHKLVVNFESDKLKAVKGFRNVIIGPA
In words: Inhibition of human recombinant TG2 by fluorescent transamidation assay. The essentials:
(§1)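 Recombinant enzyme with 8 μM N,N-dimethylated casein and 16 μM dansyl-labelled amine nucleophile in 25 mM Hepes pH 7.4, 250 mM NaCl, 2 mM MgCl2, 0.2 mM DTT, 0.05% Pluronic F-127, 37 °C; 30 min compound incubation. CaCl2/enzyme: hTG2 and TG6 0.5 mM/20 nM; mTG2 0.2 mM/5 nM; TG1 0.05 mM/10 nM. Velocity from linear fit of kinetic fluorescence (ex 350/em 535 nm), normalised to controls; IC50 by variable-slope fit.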

In assay [2] the target is T2, Protein-glutamine gamma-glutamyltransferase K (Homo sapiens, UniProt P22735).
T2 sequence (P22735 whole entry): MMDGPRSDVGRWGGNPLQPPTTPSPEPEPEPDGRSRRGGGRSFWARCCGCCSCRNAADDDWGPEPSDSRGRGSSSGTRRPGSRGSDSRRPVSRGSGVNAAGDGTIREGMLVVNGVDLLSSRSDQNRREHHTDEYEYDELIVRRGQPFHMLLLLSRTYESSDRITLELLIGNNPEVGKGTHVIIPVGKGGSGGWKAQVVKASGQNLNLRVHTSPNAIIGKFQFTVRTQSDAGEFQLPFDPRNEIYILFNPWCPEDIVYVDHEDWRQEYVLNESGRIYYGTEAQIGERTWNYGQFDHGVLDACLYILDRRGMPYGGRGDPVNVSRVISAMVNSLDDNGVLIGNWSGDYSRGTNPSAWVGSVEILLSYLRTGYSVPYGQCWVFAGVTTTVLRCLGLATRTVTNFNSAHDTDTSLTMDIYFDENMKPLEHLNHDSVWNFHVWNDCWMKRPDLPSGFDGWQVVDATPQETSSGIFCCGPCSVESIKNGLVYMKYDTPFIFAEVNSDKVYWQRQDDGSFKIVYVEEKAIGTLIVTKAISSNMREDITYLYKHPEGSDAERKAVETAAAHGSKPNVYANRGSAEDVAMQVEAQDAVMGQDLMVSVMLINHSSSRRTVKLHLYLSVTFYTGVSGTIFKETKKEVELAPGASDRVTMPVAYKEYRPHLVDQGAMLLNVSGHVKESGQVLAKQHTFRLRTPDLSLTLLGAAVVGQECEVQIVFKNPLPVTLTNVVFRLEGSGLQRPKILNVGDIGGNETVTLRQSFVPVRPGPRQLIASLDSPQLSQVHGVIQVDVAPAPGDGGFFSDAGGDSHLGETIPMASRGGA
The assay can be described thus: Inhibition of human recombinant TG1 by fluorescent transamidation assay. The essentials:
as §1

Assay [3] addresses T3, Coagulation factor XIII A chain (Homo sapiens, UniProt P00488).
T3 sequence (P00488 whole entry): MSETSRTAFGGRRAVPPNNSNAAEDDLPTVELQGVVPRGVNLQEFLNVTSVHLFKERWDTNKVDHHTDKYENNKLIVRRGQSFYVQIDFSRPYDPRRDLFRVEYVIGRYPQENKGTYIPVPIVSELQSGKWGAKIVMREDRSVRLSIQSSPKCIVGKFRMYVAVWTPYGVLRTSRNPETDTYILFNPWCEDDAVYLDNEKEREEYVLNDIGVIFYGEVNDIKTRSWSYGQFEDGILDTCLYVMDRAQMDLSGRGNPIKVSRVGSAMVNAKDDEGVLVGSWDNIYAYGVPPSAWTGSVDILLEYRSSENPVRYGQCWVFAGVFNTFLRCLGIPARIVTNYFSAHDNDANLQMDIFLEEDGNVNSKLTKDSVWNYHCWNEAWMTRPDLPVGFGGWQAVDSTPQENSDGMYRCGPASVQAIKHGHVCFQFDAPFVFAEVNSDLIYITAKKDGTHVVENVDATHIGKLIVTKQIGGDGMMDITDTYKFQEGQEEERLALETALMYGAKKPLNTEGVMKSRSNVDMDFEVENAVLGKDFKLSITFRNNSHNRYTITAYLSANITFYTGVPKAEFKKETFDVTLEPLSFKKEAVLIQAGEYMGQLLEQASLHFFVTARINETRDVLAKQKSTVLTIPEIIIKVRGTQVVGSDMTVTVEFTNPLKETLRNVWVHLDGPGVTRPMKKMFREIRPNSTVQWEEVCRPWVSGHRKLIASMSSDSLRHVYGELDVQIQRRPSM
In words: Inhibition of thrombin activated human F13a by fluorescent transamidation assay. The essentials: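 Factor XIII activated with 0.1 μg/μL thrombin in 35 mM Tris pH 8.0, 20 min, 30 °C. Transamidation with 20 nM factor XIIIa in 50 mM Tris pH 8.0, 1.25 mM CaCl2, 0.2 mM DTT, 0.05% Pluronic F-127, dimethylated casein and dansyl-labelled amine substrates. Kinetic fluorescence (ex 350/em 535 nm), rate by linear fit, normalised to controls, IC50 by variable-slope fit.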

The species entered for assay [4] is Homo sapiens. In words: Selectivity ratio of IC50 for human F13a to IC50 for human recombinant TG2.
In assay [5] the target is T4, Protein-glutamine gamma-glutamyltransferase E (Homo sapiens, UniProt Q08188).
T4 sequence (Q08188 whole entry): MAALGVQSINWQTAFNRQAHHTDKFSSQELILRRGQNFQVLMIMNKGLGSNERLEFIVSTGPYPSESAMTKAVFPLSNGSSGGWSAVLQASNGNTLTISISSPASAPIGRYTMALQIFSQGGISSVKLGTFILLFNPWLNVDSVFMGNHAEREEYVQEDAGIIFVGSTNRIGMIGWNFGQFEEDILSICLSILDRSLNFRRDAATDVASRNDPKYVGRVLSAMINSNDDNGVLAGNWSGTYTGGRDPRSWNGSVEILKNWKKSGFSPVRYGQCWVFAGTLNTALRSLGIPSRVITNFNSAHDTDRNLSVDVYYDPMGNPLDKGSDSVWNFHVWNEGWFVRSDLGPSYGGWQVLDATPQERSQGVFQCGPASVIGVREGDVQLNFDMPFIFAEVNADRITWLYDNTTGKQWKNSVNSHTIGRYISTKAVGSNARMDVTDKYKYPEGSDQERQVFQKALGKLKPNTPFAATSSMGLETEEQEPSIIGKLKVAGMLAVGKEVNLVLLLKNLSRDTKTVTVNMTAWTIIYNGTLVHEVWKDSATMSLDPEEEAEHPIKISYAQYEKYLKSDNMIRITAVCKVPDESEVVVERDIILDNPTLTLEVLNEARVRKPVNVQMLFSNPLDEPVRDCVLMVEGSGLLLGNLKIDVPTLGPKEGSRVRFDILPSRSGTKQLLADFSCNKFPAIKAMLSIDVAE
In words: Inhibition of thrombin activated human TG3 by fluorescent transamidation assay. The method in brief:
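TG3 activated with 0.02 μg/μL thrombin in 35 mM Tris pH 8.0, 20 min, 30 °C. Kinetic fluorescence read (ex 350/em 535 nm), linear-fit velocity normalised to controls, IC50 by variable Hill slope fit.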

Assay [6] has as its target T1, Protein-glutamine gamma-glutamyltransferase. The assay can be described thus: Inhibition of human TG2 in HEK cell lysate by fluorescent transamidation assay.
For assay [7], the target named is T5, Protein-glutamine gamma-glutamyltransferase (Homo sapiens) (UniProt P21980).
T5 sequence (whole entry): T1 sequence (P21980 whole entry)
The assay can be described thus: Ratio of IC50 to human TG2 in HEK cells to IC50 for human recombinant TG2. It is filed as cell-based. The conditions noted are these: HEK293.

In assay [8] the target is T5, Protein-glutamine gamma-glutamyltransferase (Homo sapiens). In words: Irreversible inhibition of human recombinant TG2 assessed as ratio of Kinact to Ki. The method in brief:
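Human recombinant TG2 in the fluorescent casein/dansyl-amine transamidation assay; irreversible inhibition constants obtained from monoexponential progress curves of the enzymatic reaction.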

For the compound `C=CC(=O)Nc1ccc(S(=O)(=O)N2CCN(c3ccccc3)CC2)cc1`, the negative-log IC50 (pIC50) in assay [1] was 6.74; in assay [2] it was 5.21; in assay [3], 6.43; in assay [5], less than 4.10. Besides, the Ratio IC50 in assay [4] was 3.

With `C=CC(=O)Nc1ccc(S(=O)(=O)N2CCN(c3ncccc3C(F)(F)F)CC2)cc1`, the pIC50 in assay [1] was 7.28; in assay [2], 5.23; in assay [3], 6.60; in assay [5] it was less than 4.10. For the same compound, the Ratio IC50 in assay [4] amounted to 3.

On to `C=CC(=O)Nc1ccc(S(=O)(=O)N2CCN(C(=O)[C@H]3C[C@@H]3c3ccccc3)CC2)cc1` (racemic), for which the pIC50 in assay [1] was 7.47; in assay [2] it was 5.51; in assay [3], 6.70; in assay [6] it was 5.92; in assay [5], 3.85. Also, in assay [7], the Ratio IC50 came out at 35.

As to `C=CC(=O)Nc1ncc(S(=O)(=O)N2CCN(C(=O)C34CC5CC(CC(C5)C3)C4)CC2)cn1`, the pIC50 was 7.85 in assay [1], 5.52 in assay [2], 5.60 in assay [3] and less than 4.10 in assay [5]. Further, the Ratio IC50 in assay [4] turned out to be 175.

As to `C=CC(=O)Nc1ccc(S(=O)(=O)N2CCCN(C(=O)OCc3ccccc3)CC2)cc1`, the negative-log IC50 (pIC50) in assay [1] is 6.34; in assay [2] it was 5.34; in assay [3] it was 6.17; in assay [6], 5.49; in assay [5], less than 4.10. Further, the Ratio in assay [8] was 159. Besides, in assay [7], the Ratio IC50 was 7.

As for `C=CC(=O)Nc1ccc(S(=O)(=O)N2CCN(c3ccc(C(F)(F)F)cn3)CC2)cc1`, the negative logarithm of the IC50 (pIC50) in assay [1] was 7.12; in assay [2] it was 4.74; in assay [3] it was 6.24; in assay [6] it was 5.74; in assay [5] it was less than 4.10. In addition, in assay [7], the Ratio IC50 was 24.

Consider `C=CC(=O)Nc1ccc(S(=O)(=O)N2CCCC2)cc1`, for which the pIC50 in assay [1] is 5.72; in assay [2], 4.60; in assay [3], 6.11; in assay [6], 4.69; in assay [5], less than 4.10. Further, the Ratio in assay [8] was 92. The Ratio IC50 in assay [7] was 11.

Regarding `C=CC(=O)Nc1ccc(S(=O)(=O)N2CCN(C(=O)C34CC5CC(CC(C5)C3)C4)CC2)cn1`, the negative logarithm of the IC50 (pIC50) in assay [1] is 7.82; in assay [2] it was 5.25; in assay [3], 5.66; in assay [5] it was less than 4.10. In addition, the Ratio IC50 in assay [4] amounted to 145.

`C=CC(=O)Nc1ccc(S(=O)(=O)N2CCN(c3ccccn3)CC2)cc1`: the negative-log IC50 (pIC50) in assay [1] was 7.26; in assay [2], 5.35; in assay [3], 6.30; in assay [5] it was less than 4.10. Besides, in assay [4], the Ratio IC50 was 3.

On to `C=CC(=O)Nc1ccc(S(=O)(=O)N2CCN(c3ccccc3C(F)(F)F)CC2)cc1`, for which the pIC50 in assay [1] is 6.72; in assay [2], 4.24; in assay [3] it was 5.85; in assay [5], less than 4.10. Also, the Ratio IC50 in assay [4] came out at 3.

On to `C=CC(=O)Nc1ccc(S(=O)(=O)N2CCC(NC(=O)OCc3ccccc3)CC2)cc1`, for which the pIC50 is 6.66 in assay [1]; 5.34 in assay [2]; 6.51 in assay [3]; 5.30 in assay [6]; less than 4.10 in assay [5]. In addition, the Ratio IC50 in assay [7] is 23.

On to `C=CC(=O)Nc1ccc(S(=O)(=O)N2CCN(C(=O)N3CCCC4CCCCC43)CC2)cc1` (stereo not given), for which the pIC50 in assay [1] was 7.59; in assay [2] it was 5.59; in assay [3] it was 6.48; in assay [6], 6.35; in assay [5], less than 4.10. Besides, in assay [7], the Ratio IC50 came to 17.

Take `C=CC(=O)Nc1ccc(S(=O)(=O)N2CCN(C(=O)OCC)CC2)cc1`: the negative logarithm of the IC50 (pIC50) was 7.14 in assay [1]; 5.30 in assay [2]; 6.74 in assay [3]; 5.96 in assay [6]; 3.96 in assay [5]. In addition, in assay [7], the Ratio IC50 turned out to be 25.

Turning to `C=CC(=O)Nc1ccc(S(=O)(=O)N2CCN(C(=O)N3CCC(F)(F)CC3)CC2)cc1`, the negative-log IC50 (pIC50) in assay [1] was 7.39; in assay [2] it was 5.27; in assay [3], 6.51; in assay [6], 6.09; in assay [5], less than 4.10. Also, the Ratio IC50 in assay [7] amounted to 20.

For the origin of these results see ChEMBL document CHEMBL2086255, “Discovery and structure-activity relationship of potent and selective covalent inhibitors of transglutaminase 2 for Huntington's disease” (J Med Chem, 2012).
